Here are results for seven molecules from PMC5269645 (Journal of the American Chemical Society, 2016).

For assay [1], the target named is T1, BtGH99 (Bacteroides thetaiotaomicron, UniProt Q8A109).
T1 sequence (Q8A109 18-382): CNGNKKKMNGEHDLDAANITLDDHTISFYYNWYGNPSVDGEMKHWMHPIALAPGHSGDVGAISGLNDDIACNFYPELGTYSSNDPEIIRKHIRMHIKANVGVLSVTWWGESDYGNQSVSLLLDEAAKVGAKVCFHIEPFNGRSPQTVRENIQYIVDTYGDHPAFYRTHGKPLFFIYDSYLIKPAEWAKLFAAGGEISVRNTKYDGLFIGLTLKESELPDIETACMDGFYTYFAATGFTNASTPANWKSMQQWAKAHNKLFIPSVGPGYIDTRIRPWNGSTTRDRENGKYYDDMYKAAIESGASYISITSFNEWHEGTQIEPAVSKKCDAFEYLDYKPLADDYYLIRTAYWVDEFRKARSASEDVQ
The note with it: read-out: KD values, BtGH99; ITC; cited from earlier work.

For assay [2], the target named is rat endomannosidase. The note with it: read-out: IC50, rat endomannosidase; inhibition of cleavage of 14C-labeled GlcMan9GlcNAc; cited from earlier work.
Assay [3] addresses BxGH99. The following applies: read-out: KD values, BxGH99; ITC; cited from earlier work.
Assay [4] deals with T1, BtGH99. The assay can be described thus: 2D NMR. The class given is binding. An outline of the steps:
(§1)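 1H–15N SOFAST-HMQC spectra of 15N-labeled enzyme (average 58 μM) recorded for 1 h at 298 K in 50 mM potassium phosphate pH 7.0, 50 mM KCl, 5% D2O. Active-site Arg Nε-Hε peak (R295, Bx numbering) served as reporter. Bound fraction from peak intensities at several protein/ligand ratios, fitted against free ligand for KD. Duplicate points; Monte Carlo error propagation (n = 10 000), standard deviation.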

Assay [5] concerns the target T2, BxGH99 (Bacteroides xylanisolvens, UniProt D6D1V7).
T2 sequence (D6D1V7 13-380): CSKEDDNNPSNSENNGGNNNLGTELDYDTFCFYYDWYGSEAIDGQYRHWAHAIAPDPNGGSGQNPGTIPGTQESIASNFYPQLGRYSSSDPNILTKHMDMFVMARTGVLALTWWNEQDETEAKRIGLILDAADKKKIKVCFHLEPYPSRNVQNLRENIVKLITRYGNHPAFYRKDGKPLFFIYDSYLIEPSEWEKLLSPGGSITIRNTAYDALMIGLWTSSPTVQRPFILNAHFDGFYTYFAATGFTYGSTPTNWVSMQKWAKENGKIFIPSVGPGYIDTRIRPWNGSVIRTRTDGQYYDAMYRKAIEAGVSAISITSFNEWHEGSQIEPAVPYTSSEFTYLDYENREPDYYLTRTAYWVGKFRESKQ
The assay can be described thus: 2D NMR. The class given is binding. In outline: as §1

For assay [6], the system named is various glycosidases. The note with it: cited from earlier work.

Each structure is given as a SMILES string. Where two headings read alike, the source gives them in different places.

In the case of `OC[C@H]1NC[C@@H](O)[C@@H](O[C@H]2O[C@H](CO)[C@@H](O)[C@H](O)[C@H]2O)[C@@H]1O` [compound 1, GlcDMJ], the Kd in assay [1] was 24 µM. Also, the half-maximal inhibitory concentration (IC50) in assay [2] was 1.7 µM. For the molecule `OC[C@H]1CNCC(O[C@H]2O[C@H](CO)[C@@H](O)[C@H](O)[C@H]2O)[C@@H]1O` (stereo partly drawn) [compound 2, GlcIFG], in assay [1], the dissociation constant Kd is 0.63 µM. Turning to `OC[C@H]1CNCC(O[C@H]2O[C@H](CO)[C@@H](O)[C@H](O)[C@@H]2O)[C@@H]1O` (stereo partly drawn) [compound 3, ManIFG], the Kd in assay [1] was 0.14 µM; in assay [3], 0.27 µM. On to `OC[C@H]1OCC[C@@H](O[C@H]2O[C@H](CO)[C@@H](O)[C@H](O)[C@H]2O)[C@@H]1O` [compound 4, GlcddMan], for which, in assay [2], the IC50 was 3.8 µM. For the molecule `OC[C@H]1OCC[C@@H](O[C@H]2O[C@H](CO)[C@@H](O)[C@H](O)[C@@H]2O)[C@@H]1O` [compound 5, α-D-Mannopyranosyl-(1→3)-1,2-dideoxy-D-mannopyranose], the equilibrium dissociation constant (Kd) is 53 ± 5 µM in assay [4] and 221 ± 11 µM in assay [5]. The “affinity relative to ManGlucal, fold worse, BxGH99” value in assay [5] (ratio of KD values) is 8 fold.

With `OC[C@H]1O[C@H](O[C@@H]2C=CO[C@H](CO)[C@H]2O)[C@@H](O)[C@@H](O)[C@@H]1O` [compound 7, α-D-Mannopyranosyl-(1→3)-1,5-anhydro-2-deoxy-D-arabino-hex-1-enitol], the dissociation constant Kd worked out at 15 ± 1.9 µM in assay [4] and 111 ± 11 µM in assay [5].

For `OC[C@H]1CNC(O)[C@@H](O)[C@@H]1O` (stereo partly drawn) [noeuromycin], the “times more tightly bound than isofagomine” value in assay [6] is listed as 2–4000 times.
